Compound activity from PubChem BioAssay.
The list is not random: actives were taken first. Their share in the collection is about 1.7%.
Casp6 inh = caspase-6 (human) enzyme inhibition | P55212 | purified caspase-6, Z-VEID-R110 cleavage fluorescence | inhibition, % at 12.5 µM | hit rate 0.53% among 350,000 | AID 686996;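 active = mean inhibition across replicates at least about 35%, with every replicate also reaching that limit, limit read from the data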;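 also: 0% = median of neutral control wells and 100% = no fluorescence left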
Target sequence (P55212 24-179 limits assumed): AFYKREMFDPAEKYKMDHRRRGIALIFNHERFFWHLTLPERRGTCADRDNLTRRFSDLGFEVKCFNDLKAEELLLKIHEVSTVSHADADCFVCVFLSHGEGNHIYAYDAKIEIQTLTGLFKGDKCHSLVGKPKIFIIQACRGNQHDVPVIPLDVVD
Target sequence (P55212 194-293 limits assumed): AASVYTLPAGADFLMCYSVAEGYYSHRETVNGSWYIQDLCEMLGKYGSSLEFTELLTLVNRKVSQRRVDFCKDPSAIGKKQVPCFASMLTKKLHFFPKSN
STEP inh = STEP (human) phosphatase inhibition. hit rate 0.25% among 360,000. recombinant STEP, OMFP fluorogenic substrate, fluorescence. P54829. inhibition, % at 20 µM;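 active = inhibition at 20 µM, scaled per plate between control wells, above about 37%, limit read from the data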;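 also: 0% = DMSO with enzyme and substrate and 100% = substrate only without enzyme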
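Assay system: isolated STEP enzyme / Timing: 20 min at room temperature, dark / Doses: 20 µM, 1% DMSO / Technique: fluorescence intensity, excitation 480 nm, emission 540 nm / Reagent: fluorogenic phosphatase substrate OMFP at 25 µM final / Measure: percent inhibition scaled to no-enzyme and uninhibited-enzyme controls, plate-pattern corrected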
LMPTP inh = LMPTP (human) inhibition; P24666; recombinant LMPTP-A, OMFP fluorogenic substrate, fluorescence intensity; inhibition, % at 20 µM; hit rate 0.22% among 360,000; AID 651560;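 active = compounds that cut the enzyme signal by at least half of the control window in the single-dose screen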;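 also: plate controls were DMSO wells with enzyme plus substrate for no effect and substrate without enzyme for full effect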
Target sequence (P24666 whole entry, looked up): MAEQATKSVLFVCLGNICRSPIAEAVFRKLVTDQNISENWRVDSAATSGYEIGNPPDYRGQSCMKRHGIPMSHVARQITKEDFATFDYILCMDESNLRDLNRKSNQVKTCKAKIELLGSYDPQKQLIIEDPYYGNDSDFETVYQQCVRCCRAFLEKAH
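Assay system: LMPTP-A phosphatase enzyme | Input: 0.625 nM enzyme | Also added: Fluorogenic phosphatase substrate OMFP at 400 µM final | Compound dosing: One test concentration per compound, 20 µM, with 3% DMSO overall | Schedule: 50 min enzyme reaction at room temperature, protected from light | Signal: Fluorescence intensity | Benchmarks: no-enzyme and uninhibited controls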
DNMT1 inh = DNMT1 (human) enzyme inhibition. P26358. DNMT1 molecular beacon, Hinp1I cleavage, fluorescence. inhibition (reported as % activation of signal), % at 10 µM. hit rate 0.83% among 360,000. AID 588458; in the data active = inhibition above about 50%
Scp-1 inhibitor = inhibitors of human Scp-1 phosphatase; Q9GZU7; Recombinant Scp1, phosphopeptide, malachite green phosphate absorbance; inhibition, % at 20 µM; hit rate 0.88% among 340,000;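 active = inhibition above about 50% at 20 µM, limit read from the data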;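 also: plate controls were DMSO wells with enzyme for no effect and wells lacking enzyme for full effect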
Target sequence (Q9GZU7 76-261 limits assumed): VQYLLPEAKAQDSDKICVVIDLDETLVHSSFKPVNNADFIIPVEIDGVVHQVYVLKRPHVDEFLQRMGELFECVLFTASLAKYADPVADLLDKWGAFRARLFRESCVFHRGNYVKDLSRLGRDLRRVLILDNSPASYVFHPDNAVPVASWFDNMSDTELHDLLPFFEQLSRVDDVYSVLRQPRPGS
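Test system: SCP-1 phosphatase catalytic domain, residues 76-261; measured by: colorimetric phosphate reagent with accelerator and stabiliser, absorbance at 630 nm; timing: enzyme reaction 45 min at room temperature, colour 5 min, stabilisation 30 min; also added: Phosphorylated 17-residue peptide substrate; compound dosing: one concentration, 20 µM, with 1.0% DMSO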
SUMO1-SIM PPI = SUMO1-SIM interaction modulation; AID 602429; SUMO1 binding to a labelled peptide, TR-FRET, 1 h; P63165; hit rate 0.33% among 360,000; inhibition, % at 20 µM; in the data active = inhibition above about 37%
Scp-1 conf = confirmation of human Scp-1 phosphatase inhibitors; inhibition, % at 20 µM; hit rate 61% among 2,500; shares compounds with Scp-1 inhibitor; recombinant SCP-1 catalytic domain, phosphate release, malachite green absorbance;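 also: plate controls were DMSO with enzyme for no effect and buffer wells lacking enzyme for full effect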
MG interference = colorimetric interference in Scp-1 counter-screen; AID 540313; Colorimetric interference counterscreen, malachite green absorbance 630 nm; apparent inhibition (interference), % at 20 µM; shares compounds with Scp-1 inhibitor; 2,500 tested, under 10 active;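 also: compounds added after enzyme reaction finished so only phosphate colour detection is probed; plate controls were DMSO wells with completed Scp-1 reaction for no effect and substrate wells lacking enzyme for full effect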
Scp1 DSF = binds human Scp-1, shifting its melting temperature | shares compounds with Scp-1 inhibitor | Recombinant SCP1, Sypro Orange thermal shift Tm | thermal shift relative to vanadate control, % at 40 µM | hit rate 25% among 1,500 | AID 540329;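 active = substances whose mean melting-temperature shift, as a percentage of the reference inhibitor's shift, reaches about 5.3%, limit read from the data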;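 also: 0% = Tm of DMSO wells and 100% = Tm with sodium orthovanadate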
DNMT1 confirm = DNMT1 inhibition confirmation, single concentration; inhibition, % at 10 µM; shares compounds with DNMT1 inh; DNMT1 molecular beacon HinP1I cleavage, fluorescence; hit rate 8% among 2,300;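 active = average inhibition of at least 30% in the single-concentration confirmation test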
Beacon interf = beacon fluorescence artifact counter-screen | DNMT1 molecular beacon spectral interference counterscreen, fluorescence 485/520 | activation (fluorescence interference), % at 10 µM | AID 602387 | hit rate 1% among 2,300 | shares compounds with DNMT1 inh;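 active = activation of at least 30% at 10 µM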;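 also: DNMT1 catalytic domain with a HinP1I cleavage step and a FAM/dabcyl DNA beacon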
The depositor's hits bear a star; / = no result shown.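 The calls were made as follows, unless noted: active = inhibition of at least 30% at 20 µM; inactive = the rest.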

SMILES	Casp6 inh	STEP inh	LMPTP inh	DNMT1 inh	Scp-1 inhibitor	SUMO1-SIM PPI	Scp-1 conf	MG interference	Scp1 DSF	DNMT1 confirm	Beacon interf
O=C(COc1cccc([N+](=O)[O-])c1)N/N=C/c1ccco1	2	14	18	59*	63*	-14	45*	-11	-13	0	2
O=C(COC(=O)c1ccccc1)NCc1ccco1	/	-2	14	74*	104*	3	63*	-9	-18	6	4
CC1C=CC(C)C(C(=O)O)C1C(=O)O (stereo not given)	22	3	-1	61*	86*	9	55*	-20	-26	0	1
CS(=O)(=O)c1ccc(-c2sc3ccccc3c2C(=O)N2CCN(c3ccc(F)cc3)CC2)cc1	0	-3	6	60*	68*	-1	63*	-10	4	10	1
Cc1c(NC(=O)Cn2cc([N+](=O)[O-])cn2)c(=O)n(-c2ccccc2)n1C	1	2	-1	4	-6	3	/	/	/	/	/
CCN1C(=O)C(=O)N(CC(=O)N(C)CC(=O)Nc2ccccc2Cl)C1=O	1	-1	-1	0	-1	-2	-5	-11	/	/	/
Cc1nc2ccccn2c1C(=O)N/N=C/c1ccc([N+](=O)[O-])o1	16	3	4	64*	67*	0	53*	-16	12*	5	-2
O=C(/C=C/c1ccco1)N(c1ccccn1)c1ccccn1	54*	26	15	97*	65*	19	69*	-6	6.3*	6	-3
O=C(COC(=O)c1ccc(Br)o1)NCc1ccco1	/	2	16	58*	74*	4	65*	-6	-6	2	2
O=C(Nc1ccc(NC(=O)c2cccs2)cc1)c1ccc(Br)o1	/	29	42	54*	61*	22	72*	-12	-9	-1	-5
CCn1cc(C(=O)O)c(=O)c2cc(F)c(N3CCN(C)CC3)cc21	1	-1	-2	-3	-1	0	/	/	/	/	/
CC(c1ccccc1)n1c(N2CCNCC2)nc2c1c(=O)[nH]c(=O)n2C (stereo not given)	1	-1	-1	3	-1	9	/	/	/	/	/
O=C(O)C(C(=O)/C=C/c1ccco1)=C1SCCS1	/	10	10	96*	55*	25	63*	-2	3	4	0
Cc1cccc(C)c1NC(=O)CCCN1CC(C)OC(C)C1 (stereo not given)	/	-1	-1	1	-2	-2	/	/	/	/	/
O=C(COC(=O)c1ccccc1Nc1cccc(C(F)(F)F)c1)NCc1ccco1	/	18	20	91*	77*	6	53*	-23	5.3*	6	4
CSCCC(NS(=O)(=O)c1ccc2c(c1)oc(=O)n2C)C(=O)NC1CCN(Cc2ccccc2)CC1 (stereo not given)	-4	-2	0	-1	-7	5	/	/	/	/	/
O=C(N/N=C/c1ccco1)C1CC1c1ccccc1 (stereo not given)	13	4	6	92*	60*	0	48*	-14	-14	21	4
O=C(NCCN1CCC(n2c(=O)[nH]c3ccccc32)CC1)c1ccccc1Cl	-3	/	6	/	/	6	/	/	/	/	/
Cc1cc(C)c(C#N)c(N2CCCC2)n1	3	0	-1	0	-6	2	/	/	/	/	/
COc1cccc(=O)c2c(C)n(-c3ccc(C(=O)O)cc3)c(C)c12	26	18	3	63*	60*	24	29	-16	/	3	-3
C[C@H]1CN([C@@H](C)CO)S(=O)(=O)c2ccc(-c3ccc(F)cc3)cc2O[C@@H]1CN(C)C(=O)c1ccccc1F	-3	/	/	/	/	/	/	/	/	/	/
Cc1cc(C)c(NC(=O)CN(C)S(=O)(=O)c2ccc3c(c2)n(C)c(=O)c(=O)n3C)c(C)c1	1	-1	-1	2	-6	2	-18	-14	/	/	/
Cc1cc(C(F)(F)F)nn1Cc1n[nH]c(=S)n1-c1ccc(Cl)cc1	/	-1	-2	-3	-11	1	/	/	/	/	/
O=c1c2c(nc3cc(-c4ccccc4Cl)[nH]n13)CCS2	2	5	33	77*	64*	12	12	-9	/	1	2
O=C(O)c1cccc(-n2cccc2/C=C2/NC(=O)N(Cc3ccccc3F)C2=O)c1	76*	7	6	81*	52*	-8	75*	1	0	1	1
SMILES	Casp6 inh	STEP inh	LMPTP inh	DNMT1 inh	Scp-1 inhibitor	SUMO1-SIM PPI	Scp-1 conf	MG interference	Scp1 DSF	DNMT1 confirm	Beacon interf
CCOC(=O)C1CCN(CC(=O)Nc2cc(C)nn2-c2nc3ccccc3s2)CC1	/	4	2	-6	-6	0	/	/	/	/	/
CN(CC(=O)Nc1cccc(F)c1)C(=O)c1cccc(-n2cccc2)c1	11	0	8	91*	77*	15	61*	-13	6.7*	13	0
C=CCNc1nc(C(=O)OCC(=O)Nc2cc(S(C)(=O)=O)ccc2Cl)cs1	3	-1	0	-2	3	-11	/	/	/	/	/
Cc1ccc2nc(/C(C#N)=C\c3ccc(Oc4ccc(C(F)(F)F)cc4[N+](=O)[O-])cc3)[nH]c2c1	-2	12	13	81*	97*	-5	87*	2	5.6*	1	-2
Cc1ccc(C)c(SCC(=O)OCC(=O)c2ccco2)c1	54*	2	3	81*	60*	3	69*	-9	1	3	2
Cc1ccc(CC(=O)Nc2nccs2)cc1C	-1	-2	-1	-9	-2	0	/	/	/	/	/
Nc1c(C(=O)O)sc2nc3c(cc12)CCCC3	4	3	-2	7	-5	2	/	/	/	/	/
CSc1ccccc1NC(=O)CN(C)C(C)C(=O)NC(=O)NC1CCCCC1 (stereo not given)	5	-3	0	3	-5	7	/	/	/	/	/
